The source of these data is ChEMBL document CHEMBL1137302 (J Med Chem, 2006).

As usually defined, the EC50 is the concentration giving half of the maximal effect. Broadly, the Ki is the dissociation constant of the complex between target and ligand, obtained from inhibition or displacement. As a reminder, the bioavailability is dose-corrected exposure relative to a reference, in per cent. As a reminder, the half-life is how long it takes for the measured level to halve. The term AUC denotes concentration integrated over time. Usually inhibition stands for how much of the control response was suppressed.

Series [1] deals with D(3) dopamine receptor (Homo sapiens) (UniProt P35462). The series can be described thus: Agonist activity at human D3 receptor in HEK293 cells coexpressing G-alpha-qo5 by FLIPR upto 10 uM. It is filed as functional, cell-based.
Series [2] can be described thus: Agonist activity at ferret D4 receptor in HEK293 cells coexpressing G-alpha-qo5 by FLIPR. It is filed as functional, cell-based, Mustela putorius furo. The following applies: Mustela putorius. The method in brief:
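HEK cells cotransfected with ferret D4 receptor and chimeric G protein Gqo5, with receptor activation read as a calcium flux signal on FLIPR. EC50 is the concentration giving half-maximal activation.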

The target of series [3] is T1, D(4) dopamine receptor (Homo sapiens, UniProt P21917).
T1 sequence (P21917 whole entry): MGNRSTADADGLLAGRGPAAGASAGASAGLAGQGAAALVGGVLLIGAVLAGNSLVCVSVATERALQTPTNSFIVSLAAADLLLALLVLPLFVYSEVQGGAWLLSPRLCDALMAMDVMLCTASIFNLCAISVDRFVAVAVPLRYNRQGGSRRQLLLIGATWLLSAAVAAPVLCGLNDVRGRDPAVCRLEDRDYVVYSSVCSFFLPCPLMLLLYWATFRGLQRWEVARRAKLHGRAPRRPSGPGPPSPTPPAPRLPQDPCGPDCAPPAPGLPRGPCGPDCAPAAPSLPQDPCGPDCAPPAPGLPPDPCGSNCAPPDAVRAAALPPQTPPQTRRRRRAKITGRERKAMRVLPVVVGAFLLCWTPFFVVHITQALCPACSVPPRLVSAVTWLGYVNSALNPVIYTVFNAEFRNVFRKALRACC
The series can be described thus: Displacement of [3H]A369508 from human D4 receptor expressed in HEK293 cell membrane. The series is classed as cell membranes.

Series [4] addresses cGMP-specific 3',5'-cyclic phosphodiesterase (Homo sapiens) (UniProt O76074). Kind of series: Activity at PDE5 at 10 uM. The method in brief:
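Broad selectivity panel (over 70 receptors, ion channels and neuronal receptors, PDE1-6 included) run at a single 10 µM concentration.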

A further series deals with Rattus norvegicus. The series can be described thus: Proerectile activity in rat measured as incidence of penile erection at 0.1 umol/kg, sc. The series is classed as functional. In outline: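 Conscious male rats were given a single subcutaneous injection and observed for penile erections over the following 60 min. The read-out was the incidence of erections, expressed as % of animals ± SEM (n = 12–32 animals per group), with significance tested against controls. The value is the maximal incidence at the maximally effective dose.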

Series [5] deals with T1, D(4) dopamine receptor. The series can be described thus: Agonist activity at human D4.4 receptor in HEK293 cells coexpressing G-alpha-qo5 by FLIPR. It is filed as functional, cell-based.
The nature of series [6]: Bioavailability in rat at 1 mg/kg, sc. The following applies: in vivo. It is filed as ADME, organism-based. In outline: (§1)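 Single 1 mg/kg dose given iv, sc or orally to Sprague-Dawley rats, dogs and monkeys; plasma concentrations followed over time (mean ± SEM, n = 3). Cmax, AUC, half-life, clearance and bioavailability calculated from the curves.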
Series [7] in a line: Bioavailability in monkey at 1 mg/kg, po. It is filed as ADME, organism-based, Macaca mulatta. The following applies: rhesus monkey, in vivo. In outline: as §1
Series [8] in a line: Half life in dog at 1 mg/kg, po. It is filed as ADME, organism-based, Canis lupus familiaris. More on the design: dose 1 mg/kg, route oral. The following applies: in vivo. In outline: as §1
A short description of series [9]: AUC in rat at 1 mg/kg, po. Conditions: plasma. It is filed as ADME, organism-based. More on the design: dose 1 mg/kg, route oral. In outline: as §1
The target in another series is hERG (Homo sapiens, UniProt Q12809). The series can be described thus: Blockade of current at hERG expressed in HEK293 cells at 1 ug/mL. It is filed as cell-based. Conditions: HEK293 cells that express hERG. The method in brief:
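hERG stably expressed in HEK 293 cells (MEM with 10% FBS, G418), whole-cell voltage clamp. Pipette: K aspartate/KCl/EGTA/MgATP, pH 7.3. Bath: NaCl-based HEPES, pH 7.4. Compound dissolved in DMSO and diluted in bath (DMSO ≤0.1%), one concentration per cell. Steps to -25, 0, 25, 50 mV for 3 s, then -50 mV for 4 s, from -80 mV every 15 s.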

Each structure is given as a SMILES string. Calls of active or inactive are those of the source. No cut-off for these calls is given here.

Chain of D(3) dopamine receptor (Homo sapiens) (P35462 whole entry): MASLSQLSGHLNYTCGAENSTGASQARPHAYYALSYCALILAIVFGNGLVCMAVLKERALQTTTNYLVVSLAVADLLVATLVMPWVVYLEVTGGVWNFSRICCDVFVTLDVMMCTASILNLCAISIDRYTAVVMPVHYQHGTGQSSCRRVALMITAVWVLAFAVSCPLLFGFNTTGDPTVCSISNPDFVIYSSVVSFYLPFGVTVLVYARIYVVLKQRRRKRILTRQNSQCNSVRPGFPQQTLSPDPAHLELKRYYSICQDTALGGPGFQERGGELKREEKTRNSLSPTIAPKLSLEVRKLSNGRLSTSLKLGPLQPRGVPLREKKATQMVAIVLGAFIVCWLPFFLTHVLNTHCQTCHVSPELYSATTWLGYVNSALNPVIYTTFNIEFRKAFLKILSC
Chain of hERG (Q12809 whole entry): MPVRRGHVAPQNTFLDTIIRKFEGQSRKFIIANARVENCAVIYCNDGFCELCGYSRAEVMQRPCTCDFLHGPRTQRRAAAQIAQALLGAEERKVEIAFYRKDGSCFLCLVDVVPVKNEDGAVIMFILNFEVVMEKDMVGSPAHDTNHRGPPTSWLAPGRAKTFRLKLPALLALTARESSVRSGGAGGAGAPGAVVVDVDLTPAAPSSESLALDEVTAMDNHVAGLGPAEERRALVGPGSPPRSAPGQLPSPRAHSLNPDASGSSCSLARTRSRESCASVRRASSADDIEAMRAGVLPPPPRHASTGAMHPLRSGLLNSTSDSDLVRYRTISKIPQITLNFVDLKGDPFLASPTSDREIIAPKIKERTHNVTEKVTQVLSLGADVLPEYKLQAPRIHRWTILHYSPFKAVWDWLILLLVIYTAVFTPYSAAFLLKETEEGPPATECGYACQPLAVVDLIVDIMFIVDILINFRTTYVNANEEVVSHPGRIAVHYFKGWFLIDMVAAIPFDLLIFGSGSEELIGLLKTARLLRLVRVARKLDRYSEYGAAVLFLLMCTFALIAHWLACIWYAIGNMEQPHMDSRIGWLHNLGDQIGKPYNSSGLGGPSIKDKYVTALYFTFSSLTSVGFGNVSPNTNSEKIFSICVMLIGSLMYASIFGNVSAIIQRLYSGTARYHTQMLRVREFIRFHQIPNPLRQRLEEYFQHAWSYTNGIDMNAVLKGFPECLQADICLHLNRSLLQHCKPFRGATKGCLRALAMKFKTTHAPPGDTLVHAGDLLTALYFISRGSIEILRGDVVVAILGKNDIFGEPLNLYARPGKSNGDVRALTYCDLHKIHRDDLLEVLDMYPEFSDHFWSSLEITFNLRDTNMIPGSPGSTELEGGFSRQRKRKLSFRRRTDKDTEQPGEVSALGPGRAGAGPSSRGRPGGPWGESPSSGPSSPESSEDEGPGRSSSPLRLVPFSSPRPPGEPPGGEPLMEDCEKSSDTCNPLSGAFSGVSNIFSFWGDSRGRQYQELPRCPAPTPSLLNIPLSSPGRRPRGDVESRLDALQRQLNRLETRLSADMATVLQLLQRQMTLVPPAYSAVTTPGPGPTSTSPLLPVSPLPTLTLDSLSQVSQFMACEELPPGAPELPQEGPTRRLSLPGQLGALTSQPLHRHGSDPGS

Consider `Cc1cccc(C(=O)NCN2CCC(c3cccc[n+]3[O-])CC2)c1`, for which the result in [1] and in series [4] was inactive. The 50% effective concentration (EC50) came out at 160 nM in series [2] and 89 nM on D(4) dopamine receptor [5]. Moreover, the affinity at D(4) dopamine receptor [3], expressed as Ki, was 1440 nM. Moreover, the Activity in the series on Rattus norvegicus is 75%. Further, the bioavailability was 84% in [6] and 91% in [7]. The half-life in series [8] is 2.1 h. Moreover, the AUC in [9] worked out at 922 ng·h/mL. The same molecule had an inhibition at 1 ug/mL on hERG of 14.4%.
